# Test results published in paper PMC2606940 (The Journal of General Physiology, 2009).
# Residue numbers refer to the chain shown, from its start. Counter-ions that a name gives are not always drawn.
# Experiments:
# CLC-0 E166A mutant = molecular target: T1, CLC-0 E166A mutant (Torpedo marmorata, UniProt P21564, C212S/E166A); assay type: cell-based; details: for K1/2 (range in words): −140 mV (Fig. 10 C)
# T1 sequence (P21564 1-805 E166A/C212S): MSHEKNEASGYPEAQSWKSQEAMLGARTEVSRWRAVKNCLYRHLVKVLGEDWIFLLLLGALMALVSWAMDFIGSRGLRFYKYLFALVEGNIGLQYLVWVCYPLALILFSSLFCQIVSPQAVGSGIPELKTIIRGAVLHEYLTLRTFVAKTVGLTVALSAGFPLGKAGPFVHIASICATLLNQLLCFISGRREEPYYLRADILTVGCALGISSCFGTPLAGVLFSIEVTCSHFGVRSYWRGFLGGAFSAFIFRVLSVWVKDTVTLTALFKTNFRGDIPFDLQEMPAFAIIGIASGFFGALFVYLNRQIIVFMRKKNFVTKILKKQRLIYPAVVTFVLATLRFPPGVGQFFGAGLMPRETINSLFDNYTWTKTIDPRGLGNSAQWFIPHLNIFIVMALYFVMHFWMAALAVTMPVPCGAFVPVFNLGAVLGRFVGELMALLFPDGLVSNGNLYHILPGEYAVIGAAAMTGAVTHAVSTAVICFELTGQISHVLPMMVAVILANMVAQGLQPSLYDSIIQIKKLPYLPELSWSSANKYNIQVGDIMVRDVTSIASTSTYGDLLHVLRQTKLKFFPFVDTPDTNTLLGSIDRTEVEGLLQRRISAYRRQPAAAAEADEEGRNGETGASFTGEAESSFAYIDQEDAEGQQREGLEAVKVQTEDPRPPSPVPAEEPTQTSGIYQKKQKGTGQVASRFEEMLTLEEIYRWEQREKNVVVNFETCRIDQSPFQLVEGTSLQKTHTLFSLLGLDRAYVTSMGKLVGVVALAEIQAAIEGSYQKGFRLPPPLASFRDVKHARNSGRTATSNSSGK
# How it was run: (§1)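 HEK293 cells expressed C212S-background CLC-0 mutants and were recorded 1–3 d post-transfection as inside-out patches in symmetrical 130 mM NaCl, 10 mM HEPES, pH 7.4. CPA, fatty acids or alkyl sulfates flowed continuously on the cytoplasmic side. C10–C12 compounds were diluted into bath solution from 10 mM DMSO stocks. Test steps ran from +80 to −160 mV after a +80 mV prepulse. Steady-state current was normalized to the mean of pre- and post-blocker controls, and a Langmuir K1/2 was taken at each voltage from ~4–6 patches.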
# CLC-0 E166Q mutant = molecular target: T2, CLC-0 E166Q mutant (Torpedo marmorata, UniProt P21564, C212S/E166Q); assay type: cell-based; details: 5 μM SDS
# T2 sequence (P21564 1-805 E166Q/C212S): T1 sequence (P21564 1-805 E166A/C212S) with A166Q
# How it was run: as §1
smiles,measurement,setting,value
CS(=O)(=O)SCCS(=O)(=O)O [2-sulfonatoethyl MTS],blocking affinity (in words),CLC-0 E166A mutant,lower affinities than that observed with SDS
CS(=O)(=O)SCCCCCS(=O)(=O)O [5-sulfonatopentyl MTS],blocking affinity (in words),CLC-0 E166A mutant,lower affinities than that observed with SDS
CCCCCCCCO [Octanol],blocking affinity (in words),CLC-0 E166A mutant,low affinity
same,voltage dependence of the block,CLC-0 E166A mutant,no voltage dependence
"CCCCCCCCCCCCOS(=O)(=O)O [SDS, dodecyl sulfate]",blocking affinity (in words),CLC-0 E166A mutant,high affinity
same,block of current,"CLC-0 E166A mutant; 5 μM SDS, −160 mV",~50%
same,effect on current,CLC-0 E166Q mutant,very limited effect
CCCC(=O)O [butyrate],K1/2 (range in words),CLC-0 E166A mutant,mM range
CCCCCCCCCC(=O)O [decanoate],K1/2 (range in words),CLC-0 E166A mutant,low μM range
CCCCCCCCCCCC(=O)O [dodecanoate],K1/2 (range in words),CLC-0 E166A mutant,low μM range
CCC(=O)O [propionate],K1/2 (range in words),CLC-0 E166A mutant,mM range
